{"data": "Measured values gathered from unrelated publications", "note": "Each line is one published result; the experiments were not run side by side."}
{"Structure (SMILES)": "Nc1ccc(C(=O)O)c(O)c1", "tested on": "Mycobacterium tuberculosis variant bovis", "assay": "microbial growth", "test system": "BCG", "endpoint": "MIC", "result": "0.125 µg/mL"}
{"Structure (SMILES)": "C[C@]12CC[C@@H](O)C[C@@H]1CC[C@@H]1[C@@H]2CC[C@]2(C)[C@@H]([N+](=O)[O-])CC[C@@H]12", "assay": "6 Hz seizures", "test system": "mouse", "setting": "intraperitoneal", "endpoint": "ED50", "result": "5.3 mg/kg"}
{"Structure (SMILES)": "CC(C(=O)NCC1CCCCC1)c1cccc(C(OC(=O)NCC2CCCCC2)c2ccccc2)c1 (stereo not drawn)", "tested on": "L1210", "assay": "cell growth or viability", "setting": "48 h", "endpoint": "IC50", "result": "11000 nM"}
{"Structure (SMILES)": "CCN(CC)CCCC(C)Nc1ccnc2cc(Cl)ccc12 (stereo not drawn)", "tested on": "Plasmodium falciparum", "assay": "parasite growth", "test system": "W2", "setting": "drug-resistant strain, blood stage", "endpoint": "IC50", "result": "0.1 µg/mL"}
{"Structure (SMILES)": "C[C@]1(O)CC[C@@]2(C)[C@@H](CC[C@@H]3[C@@H]2CC[C@]2(C)[C@@H]([N+](=O)[O-])CC[C@@H]32)C1", "assay": "6 Hz seizures", "test system": "mouse", "setting": "intraperitoneal", "endpoint": "ED50", "result": "> 100 mg/kg"}
{"Structure (SMILES)": "O=C1C(O)=C([C@H]2CC[C@H](c3ccc(Cl)cc3)CC2)C(=O)c2ccccc21", "tested on": "Plasmodium falciparum", "assay": "parasite growth, SYBR Green", "test system": "3D7", "endpoint": "EC50", "result": "0.45 nM"}
{"Structure (SMILES)": "Cc1cc(NC2Cc3cc(F)c(F)cc3C2)n2nc(C(C)(F)F)nc2n1", "tested on": "Plasmodium falciparum", "assay": "parasite growth", "test system": "HB3", "setting": "drug-resistant strain, blood stage", "endpoint": "EC50", "result": "21 nM"}
{"Structure (SMILES)": "Cc1nc(Nc2ccc(C)c(Cl)c2)c2c(C)noc2n1", "tested on": "Plasmodium falciparum", "assay": "parasite growth, SYBR Green", "test system": "3D7", "endpoint": "EC50", "result": "336 nM"}
{"Structure (SMILES)": "CO[C@H]1/C=C/O[C@@]2(C)Oc3c(C)c(O)c4c(O)c(c(/C=N/N5CCN(C)CC5)c(O)c4c3C2=O)NC(=O)/C(C)=C\\C=C\\[C@H](C)[C@H](O)[C@@H](C)[C@@H](O)[C@@H](C)[C@H](OC(C)=O)[C@@H]1C", "tested on": "Mycolicibacterium aurum", "assay": "microbial growth, agar dilution", "endpoint": "MIC", "result": "0.78 µg/mL"}
{"Structure (SMILES)": "CC(=O)c1c(Cc2ccccc2Cl)c[nH]c1C", "tested on": "Plasmodium falciparum", "assay": "parasite growth, SYBR Green", "test system": "3D7", "endpoint": "EC50", "result": "140 nM"}
{"Structure (SMILES)": "CONC(=O)OC(c1ccccc1)c1cccc(C(C)C(=O)NOC)c1 (stereo not drawn)", "tested on": "FM3A", "assay": "cell growth or viability", "setting": "48 h", "endpoint": "IC50", "result": "10000 nM"}
{"Structure (SMILES)": "Cc1cc(Nc2ccc(Cl)c(Cl)c2)n2nc(C)nc2n1", "tested on": "Plasmodium falciparum", "assay": "parasite growth, SYBR Green", "test system": "3D7", "endpoint": "EC50", "result": "106 nM"}
{"Structure (SMILES)": "CC(C(=O)N1CCCC1)c1cccc(C(OC(=O)N2CCCC2)c2ccccc2)c1 (stereo not drawn)", "tested on": "L1210", "assay": "cell growth or viability", "setting": "48 h", "endpoint": "IC50", "result": "41000 nM"}
{"Structure (SMILES)": "CCOc1cccc(=O)c2c(C)n(Cc3ccc(Cl)cc3)c(C)c12", "tested on": "Plasmodium falciparum", "assay": "parasite growth, SYBR Green", "test system": "3D7", "endpoint": "EC50", "result": "590 nM"}
{"Structure (SMILES)": "CCCCCCCCCCOc1cc2c(O)c(C(=O)OCC)cnc2cc1OCC", "tested on": "Plasmodium falciparum", "assay": "parasite growth, SYBR Green", "test system": "DD2", "setting": "blood stage", "endpoint": "IC50", "result": "< 5.7 nM"}
